{
  "source": "ChEMBL document CHEMBL2202989",
  "about": "“New adamantane phenylalkylamines with σ-receptor binding affinity and anticancer activity, associated with putative antagonism of neuropathic pain” (J Med Chem, 2012)",
  "key": {"BXPC-3 [1]": {"test_system": "BXPC-3", "test": "Induction of apoptosis in human BxPC3 cells assessed as early apoptosis at 0.5 uM using annexin V/7-AAD by FACS analysis (reference value: 9 %)", "type": "functional"}, "IGROV-1 [2]": {"test_system": "IGROV-1", "test": "Cell cycle arrest in human IGROV1 cells assessed as accumulation at G1 phase at 50 uM after 24 hrs using propidium iodide staining by FACS analysis (reference value: 27 %)", "type": "functional", "how_it_was_run": "(§1)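 Cells were plated 24 h before treatment and exposed for 24 h at final 0.5, 5, 15 and 50 μM in 0.5% DMSO, against vehicle-treated controls. Cells were then trypsinised and fixed in cold ethanol for 3 h at 4 °C. They were stained in a mix of RNase (200 μg/mL) and PI (1 mg/mL) for 45 min at room temperature in the dark. Flow cytometry used 488 nm excitation and 10 000 gated cells. Phase percentages were assigned from DNA content.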"}, "IGROV-1 [3]": {"test_system": "IGROV-1", "test": "Cell cycle arrest in human IGROV1 cells assessed as accumulation at sub G1 phase at 15 uM after 24 hrs using propidium iodide staining by FACS analysis (reference value: 4 %)", "type": "functional"}, "PC-3 [4]": {"test_system": "PC-3", "test": "Cell cycle arrest in human PC3 cells assessed as accumulation at G1 phase at 5 uM after 24 hrs using propidium iodide staining by FACS analysis (reference value: 36 %)", "type": "functional"}, "IGROV-1 [5]": {"test_system": "IGROV-1", "test": "Cell cycle arrest in human IGROV1 cells assessed as accumulation at G1 phase at 5 uM after 24 hrs using propidium iodide staining by FACS analysis (reference value: 27 %)", "type": "functional", "how_it_was_run": "as §1"}, "BXPC-3 [6]": {"test_system": "BXPC-3", "test": "Cell cycle arrest in human BxPC3 cells assessed as accumulation at sub G1 phase at 5 uM after 24 hrs using propidium iodide staining by FACS analysis (reference value: 9 %)", "type": "functional", "how_it_was_run": "as §1"}, "IGROV-1 [7]": {"test_system": "IGROV-1", "test": "Cell cycle arrest in human IGROV1 cells assessed as accumulation at >G2/M phase at 0.5 uM after 24 hrs using propidium iodide staining by FACS analysis (reference value: 21 %)", "type": "functional", "how_it_was_run": "as §1"}, "OVCAR-5": {"test_system": "OVCAR-5", "test": "Antitumor activity against human OVCAR5 cells xenografted in SCID mouse assessed as primary tumor growth inhibition at 55 mg/kg, ip administered 5 consecutive days in a week for two cycles measured after 2 cycles relative to control", "type": "functional", "conditions": "OVCAR-5, ip, route intraperitoneal, read-out: TGI", "how_it_was_run": "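SCID mice carried OVCAR5 xenografts (10^6 cells per inoculum), 16 mice (32 tumors) per group, with ip dosing in 5% Tween 80 from a tumor volume of about 100 mm3. Caliper volume was measured twice weekly and %ΔT/ΔC derived. At termination, primary tumors were weighed and secondary metastases were scored at axillary and bone sites (n = 7−8). Two-tailed t test.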"}, "BXPC-3 [8]": {"test_system": "BXPC-3", "test": "Induction of apoptosis in human BxPC3 cells assessed as late apoptosis at 0.5 uM using annexin V/7-AAD by FACS analysis (reference value: 9 %)", "type": "functional"}, "PC-3 [9]": {"test_system": "PC-3", "test": "Antitumor activity against human PC3 cells xenografted in SCID mouse assessed as tumor growth inhibition at 55 mg/kg, ip administered 5 consecutive days in a week for two cycles measured after 2 cycles relative to control", "type": "functional", "conditions": "PC-3, ip, route intraperitoneal, read-out: TGI", "how_it_was_run": "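PC3 xenografts were grown in SCID mice (10^6 cells per inoculum), 14 mice (28 tumors) per group, dosed ip from about 100 mm3. The test agent was given in 5% Tween 80; paclitaxel was given in Cremophor diluted in saline, with a vehicle of 1:1 ethanol/Cremophor diluted 1:3 in saline. Volume and %ΔT/ΔC were derived from caliper readings twice weekly. Occurrence of primary tumors and of axillary and bone metastases was scored (n = 7). Two-tailed t test.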"}, "PC-3 [10]": {"test_system": "PC-3", "test": "Cell cycle arrest in human PC3 cells assessed as accumulation at G2 phase at 15 uM after 24 hrs using propidium iodide staining by FACS analysis (reference value: 12 %)", "type": "functional"}, "BXPC-3 [11]": {"test_system": "BXPC-3", "test": "Antitumor activity against human BxPC3 cells xenografted in SCID mouse assessed as tumor growth inhibition at 40 mg/kg, ip administered 3 consecutives days per week for three cycles measured after 3 cycles relative to control", "type": "functional", "conditions": "BXPC-3, ip, route intraperitoneal, read-out: TGI", "how_it_was_run": "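BxPC3 xenografts were grown in SCID mice from inocula of 10^6 exponentially growing cells, with 10 mice (20 tumors) per group. Treatment started ip once tumors averaged about 100 mm3. The test agent was given in 5% Tween 80 and gemcitabine in water for injection. Tumor volume was measured by caliper twice weekly and %ΔT/ΔC was computed; two-tailed Student's t test.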"}, "BXPC-3 [12]": {"test_system": "BXPC-3", "test": "Induction of apoptosis in human BxPC3 cells assessed as healthy cells at 50 uM using annexin V/7-AAD by FACS analysis (reference value: 79 %)", "type": "functional"}, "Mus musculus": {"test_system": "Mus musculus", "test": "Toxicity in CD1 mouse assessed as mortality at 40 to 55 mg/kg, ip for 2 to 3 weeks", "type": "organism-based", "parameters": "route intraperitoneal", "conditions": "in vivo", "how_it_was_run": "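CD-1 (male and female) and SCID mice dosed ip at 40−55 mg/kg in 5% Tween 80 for chronic 2−3 week regimens. Deaths and body weight loss compared with vehicle (Tween 80 or Cremophor) and reference-drug groups. Weight loss, neurological, behavioral and dietary changes recorded as toxicity signs.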"}, "PC-3 [13]": {"test_system": "PC-3", "test": "Induction of apoptosis in human PC3 cells assessed as early apoptosis at 50 uM using annexin V/7-AAD by FACS analysis (reference value: 5 %)", "type": "functional", "how_it_was_run": "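Cells plated 24 h before treatment, then exposed 24 h to 0.5, 5, 15 or 50 μM compound (final DMSO 0.5%); vehicle controls included. Cells scraped and stained with annexin V-FITC and 7-AAD for 15 min on ice in the dark. Flow cytometry with 488 nm excitation, 10,000 gated cells. Early apoptosis was annexin V+/7-AAD−, late was annexin V+/7-AAD+.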"}, "IGROV-1 [14]": {"test_system": "IGROV-1", "test": "Induction of apoptosis in human IGROV1 cells assessed as late apoptosis at 0.5 uM using annexin V/7-AAD by FACS analysis (reference value: 5 %)", "type": "functional"}, "PC-3 [15]": {"test_system": "PC-3", "test": "Cell cycle arrest in human PC3 cells assessed as accumulation at S phase at 5 uM after 24 hrs using propidium iodide staining by FACS analysis (reference value: 42 %)", "type": "functional"}, "PC-3 [16]": {"test_system": "PC-3", "test": "Cell cycle arrest in human PC3 cells assessed as accumulation at S phase at 50 uM after 24 hrs using propidium iodide staining by FACS analysis (reference value: 42 %)", "type": "functional"}, "IGROV-1 [17]": {"test_system": "IGROV-1", "test": "Cell cycle arrest in human IGROV1 cells assessed as accumulation at sub G1 phase at 5 uM after 24 hrs using propidium iodide staining by FACS analysis (reference value: 4 %)", "type": "functional"}, "IGROV-1 [18]": {"test_system": "IGROV-1", "test": "Induction of apoptosis in human IGROV1 cells assessed as cleaved caspase3 containing cells at 50 uM by antibody-based FACS analysis (reference value: 3.9 %)", "type": "functional"}, "PC-3 [19]": {"test_system": "PC-3", "test": "Cell cycle arrest in human PC3 cells assessed as accumulation at >G2/M phase at 5 uM after 24 hrs using propidium iodide staining by FACS analysis (reference value: 6 %)", "type": "functional"}, "IGROV-1 [20]": {"test_system": "IGROV-1", "test": "Cell cycle arrest in human IGROV1 cells assessed as accumulation at G2 phase at 0.5 uM after 24 hrs using propidium iodide staining by FACS analysis (reference value: 19 %)", "type": "functional", "how_it_was_run": "as §1"}},
  "data": [
    {"molecule": "CN1CCN(CCCc2ccc(C(c3ccccc3)C34CC5CC(CC(C5)C3)C4)cc2)CC1", "note": "(configuration not stated)", "values": [
      {"measurement": "Activity", "setting": "BXPC-3 [1]", "result": 10, "unit": "%"},
      {"measurement": "Activity", "setting": "IGROV-1 [2]", "result": 30, "unit": "%"},
      {"measurement": "Activity", "setting": "IGROV-1 [3]", "result": 12, "unit": "%"},
      {"measurement": "Activity", "setting": "PC-3 [4]", "result": 36, "unit": "%"},
      {"measurement": "Activity", "setting": "IGROV-1 [5]", "result": 29, "unit": "%"},
      {"measurement": "Activity", "setting": "BXPC-3 [6]", "result": 8, "unit": "%"},
      {"measurement": "Activity", "setting": "IGROV-1 [7]", "result": 20, "unit": "%"},
      {"measurement": "inhibition in vivo at 55 mg/kg", "setting": "OVCAR-5", "result": 46.9, "unit": "%"},
      {"measurement": "Activity", "setting": "BXPC-3 [8]", "result": 7, "unit": "%"},
      {"measurement": "inhibition in vivo at 55 mg/kg", "setting": "PC-3 [9]", "result": 48, "unit": "%"},
      {"measurement": "Activity", "setting": "PC-3 [10]", "result": 11, "unit": "%"},
      {"measurement": "inhibition in vivo at 40 mg/kg", "setting": "BXPC-3 [11]", "result": 21.8, "unit": "%"},
      {"measurement": "Activity", "setting": "BXPC-3 [12]", "result": 12, "unit": "%"},
      {"measurement": "Activity", "setting": "Mus musculus", "result": "Non-toxic"},
      {"measurement": "Activity", "setting": "PC-3 [13]", "result": 15, "unit": "%"},
      {"measurement": "Activity", "setting": "IGROV-1 [14]", "result": 3, "unit": "%"},
      {"measurement": "Activity", "setting": "PC-3 [15]", "result": 36, "unit": "%"},
      {"measurement": "Activity", "setting": "PC-3 [16]", "result": 31, "unit": "%"},
      {"measurement": "Activity", "setting": "IGROV-1 [17]", "result": 4, "unit": "%"},
      {"measurement": "Activity", "setting": "IGROV-1 [18]", "result": 15.8, "unit": "%"},
      {"measurement": "Activity", "setting": "PC-3 [19]", "result": 6, "unit": "%"},
      {"measurement": "Activity", "setting": "IGROV-1 [20]", "result": 23, "unit": "%"}
    ]}
  ]
}
